Measured values: ChEMBL document CHEMBL4837261, “Optimization of TopoIV Potency, ADMET Properties, and hERG Inhibition of 5-Amino-1,3-dioxane-Linked Novel Bacterial Topoisomerase Inhibitors: Identification of a Lead with In Vivo Efficacy against MRSA” (J Med Chem, 2021)
≈ marks a conversion by molar mass, not a printed value. Calls of active or inactive are those of the source. No cut-off for these calls is given here.

Key:
[1] = Metabolic stability in CD1 mouse liver microsomes assessed as intrinsic clearance at 2 uM measured up to 120 mins by LC-MS/MS analysis; type: ADME, Microsome; conditions: 2 h
[2] = Metabolic stability in CD1 mouse liver microsomes assessed as half life at 2 uM measured up to 120 mins by LC-MS/MS analysis; type: ADME, Microsome
[3] = Growth inhibition of human K/VP.5 cells incubated for 48 hrs by NBTI cell counting analysis; type: functional; conditions: K562, 48 h
Staphylococcus aureus [4] = experiment: Antibacterial activity against Staphylococcus aureus harbouring GyrA D83N mutant by CLSI method; type: functional
DNA gyrase [5] = molecular target: DNA gyrase (Staphylococcus aureus, UniProt P0A0K8+P20831); experiment: Inhibition of Staphylococcus aureus Gyrase supercoiling activity assessed as reduction in supercoiling pBR322 DNA by measuring relaxation by bromophenol blue staining based TAE gel method; type: protein-complex assay
Staphylococcus aureus [6] = experiment: Antibacterial activity against Staphylococcus aureus by CLSI method; type: functional
In short: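 MICs were determined by broth microdilution per CLSI guidelines, in triplicate at minimum. Strains were S. aureus ATCC 29213, MRSA USA300 and a cystic fibrosis respiratory isolate, and ranges are given where seen.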

Acinetobacter baumannii = experiment: Antibacterial activity against Acinetobacter baumannii by CLSI method; type: functional
Staphylococcus aureus [7] = experiment: Antibacterial activity against Staphylococcus aureus 3527 by CLSI method; type: functional
Topoisomerase IV = Topoisomerase IV (Staphylococcus aureus, UniProt P0C1S7+P0C1U9); experiment: Inhibition of Staphylococcus aureus topoisomerase IV decatenation activity using kDNA as substrate by ethidium bromide/bromophenol blue staining based agarose gel electrophoresis analysis; type: protein-complex assay
Enterococcus sp. = experiment: Antibacterial activity against Enterococcus sp. by CLSI method; type: functional
Staphylococcus aureus [8] = experiment: Antibacterial activity against methicillin-resistant Staphylococcus aureus USA300 by CLSI method; type: functional
DNA gyrase [9] = molecular target: DNA gyrase (Staphylococcus aureus, UniProt P0A0K8+P20831, D83N); experiment: Inhibition of Staphylococcus aureus DNA Gyrase D83N mutant assessed as reduction in supercoiling pBR322 DNA by measuring relaxation by bromophenol blue staining based TAE gel method
Streptococcus pneumoniae = experiment: Antibacterial activity against Streptococcus pneumoniae by CLSI method; type: functional
Staphylococcus aureus [10] = experiment: Antibacterial activity against Staphylococcus aureus ATCC 29213 by CLSI method; type: functional
Bacillus anthracis = experiment: Antibacterial activity against Bacillus anthracis by CLSI method; type: functional
Staphylococcus aureus [11] = experiment: Antibacterial activity against cystic fibrosis isolate Staphylococcus aureus by CLSI method; type: functional
K562 = experiment: Growth inhibition of log-phase human K562 cells incubated for 48 hrs by NBTI cell counting analysis; type: functional, cell-based
[12] = molecular target: T1, DNA gyrase (Staphylococcus aureus) (UniProt P0A0K8+P20831); experiment: Inhibition of Staphylococcus aureus DNA Gyrase assessed as reduction in supercoiling pBR322 DNA by measuring induction of double strand breaks at 200 uM by ethidium bromide staining based agarose gel electrophoresis; type: protein-complex assay
[13] = molecular target: T1, DNA gyrase (Staphylococcus aureus); experiment: Inhibition of Staphylococcus aureus DNA Gyrase assessed as reduction in supercoiling pBR322 DNA by measuring induction of single strand breaks at 100 uM by ethidium bromide staining based agarose gel electrophoresis; type: protein-complex assay
Streptococcus pyogenes = experiment: Antibacterial activity against Streptococcus pyogenes isolates by CLSI method; type: functional
[14] = molecular target: Voltage-gated inwardly rectifying potassium channel KCNH2 (Homo sapiens, UniProt Q12809); experiment: Inhibition of human ERG
In short: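 hERG channel inhibition was measured on the IonWorks Barracuda automated patch system. IC50 came from eight-point concentration–response curves with four replicates per concentration.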

[15] = Homo sapiens, K562, 48 h, read-out: IC50

Voltage-gated inwardly rectifying potassium channel KCNH2, sequence (Q12809 whole entry): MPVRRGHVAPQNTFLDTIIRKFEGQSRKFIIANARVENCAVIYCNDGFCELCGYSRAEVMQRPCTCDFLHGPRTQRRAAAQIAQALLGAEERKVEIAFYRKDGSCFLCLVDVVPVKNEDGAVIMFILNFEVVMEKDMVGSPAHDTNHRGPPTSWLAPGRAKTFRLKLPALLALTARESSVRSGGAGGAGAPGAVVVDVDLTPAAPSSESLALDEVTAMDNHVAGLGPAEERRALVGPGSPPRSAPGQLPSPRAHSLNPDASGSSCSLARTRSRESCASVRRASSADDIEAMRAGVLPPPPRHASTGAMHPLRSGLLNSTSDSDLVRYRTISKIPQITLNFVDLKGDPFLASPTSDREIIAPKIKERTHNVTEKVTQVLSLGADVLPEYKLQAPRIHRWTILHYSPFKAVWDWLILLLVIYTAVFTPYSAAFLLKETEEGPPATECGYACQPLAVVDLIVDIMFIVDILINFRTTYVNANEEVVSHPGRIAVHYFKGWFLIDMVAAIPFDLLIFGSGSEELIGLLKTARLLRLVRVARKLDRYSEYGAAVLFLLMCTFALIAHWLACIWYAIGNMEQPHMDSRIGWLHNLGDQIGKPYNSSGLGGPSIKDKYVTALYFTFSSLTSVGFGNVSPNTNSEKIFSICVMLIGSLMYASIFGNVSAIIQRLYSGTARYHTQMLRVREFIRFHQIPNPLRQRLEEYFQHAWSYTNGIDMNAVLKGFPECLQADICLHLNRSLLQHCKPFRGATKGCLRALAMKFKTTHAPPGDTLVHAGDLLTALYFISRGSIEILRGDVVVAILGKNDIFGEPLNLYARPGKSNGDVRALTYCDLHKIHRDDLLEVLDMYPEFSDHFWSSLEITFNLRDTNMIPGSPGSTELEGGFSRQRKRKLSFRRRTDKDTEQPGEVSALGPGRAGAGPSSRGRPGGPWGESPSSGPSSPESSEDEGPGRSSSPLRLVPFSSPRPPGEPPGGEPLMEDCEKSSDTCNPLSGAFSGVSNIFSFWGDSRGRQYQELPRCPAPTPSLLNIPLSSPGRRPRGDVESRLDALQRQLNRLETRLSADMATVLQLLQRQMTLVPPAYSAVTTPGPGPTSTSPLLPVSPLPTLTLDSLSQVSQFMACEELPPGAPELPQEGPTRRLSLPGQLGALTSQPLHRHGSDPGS

SMILES	IC50 [3] [µM]	MIC (Staphylococcus aureus [4]) [µg/mL]	IC50 (DNA gyrase [5]) [µM]	MIC (Staphylococcus aureus [7]) [µg/mL]	IC50 (Topoisomerase IV) [µM]	MIC (Staphylococcus aureus [8]) [µg/mL]	MIC (Staphylococcus aureus [10]) [µg/mL]	MIC (Staphylococcus aureus [11]) [µg/mL]	other results
COc1ccc2nccc(CCN3CCC(NCc4ccc5c(c4)OCCO5)CC3)c2c1									intrinsic clearance (CLint) [1]: 1940 µL/min/mg; half-life at 2 µM [2]: 2.81 min
COc1ccc2nccc(CCN3CCC(NCc4cc5c(cn4)OCCO5)CC3)c2c1									intrinsic clearance (CLint) [1]: 2150 µL/min/mg; half-life at 2 µM [2]: 2.54 min
COc1ccc2ncc(F)c(C[C@H](O)[C@H]3OC[C@H](NCc4ccc5c(c4)OCCO5)CO3)c2n1	30.5	4 (≈ 8.48 µM)	0.06	0.125 (≈ 0.265 µM)	0.38	0.125 (≈ 0.265 µM)	0.125 (≈ 0.265 µM)	0.125 (≈ 0.265 µM)	MIC50 (Staphylococcus aureus [6]): 0.06 µg/mL (≈ 0.127 µM); MIC50 (Acinetobacter baumannii): 16 µg/mL (≈ 33.9 µM); MIC50 (Enterococcus sp.): 0.06 µg/mL (≈ 0.127 µM); IC50 (DNA gyrase [9]): 2.7 µM; MIC50 (Streptococcus pneumoniae): 0.5 µg/mL (≈ 1.06 µM); MIC50 (Bacillus anthracis): 1 µg/mL (≈ 2.12 µM); MIC90 (Bacillus anthracis): 4 µg/mL (≈ 8.48 µM)
COc1ccc2ncc(F)c(C(O)C[C@H]3OC[C@H](NCc4ccc5c(n4)NC(=O)CS5)CO3)c2n1 (mixture of isomers)	> 50	2 (≈ 3.99 µM)	0.054	≤ 0.25	2.8	0.125 (≈ 0.249 µM)	≤ 0.25	0.25 (≈ 0.498 µM)	IC50 (K562; [15]): 52.1 µM
COc1ccc2ncc(F)c(C(O)C[C@H]3OC[C@H](NCc4ccc5c(n4)NC(=O)CO5)CO3)c2c1 (mixture of isomers)	> 50	4 (≈ 8.26 µM)	0.52	≤ 0.5	2.6	0.25 (≈ 0.516 µM)	0.5 (≈ 1.03 µM)	0.5 (≈ 1.03 µM)	IC50 (K562; k562): Not Active
O=C(O)c1cn(C2CC2)c2cc(N3CCNCC3)c(F)cc2c1=O									Activity [12]: Active; Activity [13]: Active
COc1ccc2ncc(F)c(C(O)C[C@H]3OC[C@H](NCc4ccc5c(n4)NC(=O)CS5)CO3)c2c1 (mixture of isomers)	> 50	4 (≈ 7.99 µM)	0.33	≤ 0.25	1.5	0.25 (≈ 0.499 µM)	0.25 (≈ 0.499 µM)	0.5 (≈ 0.999 µM)	IC50 (K562; [15]): 56 µM
C[C@H]1COc2c(N3CCN(C)CC3)c(F)cc3c(=O)c(C(=O)O)cn1c23.C[C@H]1COc2c(N3CCN(C)CC3)c(F)cc3c(=O)c(C(=O)O)cn1c23.O [LEVOFLOXACIN]									MIC50 (Streptococcus pyogenes): 8 µg/mL; MIC90 (Streptococcus pyogenes): 64 µg/mL
COc1ccc2ncc(F)c(C[C@H](O)[C@H]3OC[C@H](NCc4cc5c(cn4)OCCO5)CO3)c2n1	145	4 (≈ 8.47 µM)	0.039	0.25 (≈ 0.529 µM)	1.3	≤ 0.25	0.125 (≈ 0.265 µM)	0.125 (≈ 0.265 µM)	MIC50 (Staphylococcus aureus [6]): 0.25 µg/mL (≈ 0.529 µM); MIC50 (Acinetobacter baumannii): 64 µg/mL (≈ 135 µM); MIC50 (Enterococcus sp.): 0.12 µg/mL (≈ 0.254 µM); IC50 (DNA gyrase [9]): 13 µM; MIC50 (Streptococcus pneumoniae): 0.5 µg/mL (≈ 1.06 µM); MIC50 (Bacillus anthracis): 2 µg/mL (≈ 4.23 µM); MIC90 (Bacillus anthracis): 8 µg/mL (≈ 16.9 µM)
COc1ccc2ncc(F)c(CC[C@H]3OC[C@H](NCc4ccc5c(c4)OCCO5)CO3)c2n1									intrinsic clearance (CLint) [1]: 2240 µL/min/mg; half-life at 2 µM [2]: 2.43 min; IC50 [14]: 23 µM
O=c1ccc2ncc(=O)n3c2n1C[C@H]3CN1CCC(NCc2cc3c(cn2)OCCC3)CC1 [GEPOTIDACIN]		8 (≈ 17.8 µM)		0.25 (≈ 0.557 µM)		0.25 (≈ 0.557 µM)	0.25 (≈ 0.557 µM)	0.25 (≈ 0.557 µM)	Activity [12]: Active; Activity [13]: Active
